Laboratory results reported in ChEMBL document CHEMBL4428027, “3-Hydroxypyrimidine-2,4-diones as Selective Active Site Inhibitors of HIV Reverse Transcriptase-Associated RNase H: Design, Synthesis, and Biochemical Evaluations” (J Med Chem, 2016).

Assays:
[1] = biological target: T1, Human immunodeficiency virus type 1 reverse transcriptase (Human immunodeficiency virus 1, UniProt Q72547); test: Inhibition of RNase H activity of full length recombinant HIV1 reverse transcriptase assessed as reduction in nonspecific internal cleavage using HTS1 substrate; details: read-out: IC50
In short: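 Recombinant p66/p51 RT heterodimer. Fluorescent RNA/DNA duplex substrate HTS-1 measures internal cleavage. IC50 is the mean of at least three independent experiments.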

[2] = biological target: T1, Human immunodeficiency virus type 1 reverse transcriptase; test: Inhibition of polymerase activity of HIV1 reverse transcriptase using poly(rA)-oligo(dT)16 and [3H]-TTP incubated for 20 mins by liquid scintillation spectrometry
In short: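 Reaction mix: 10 µM [3H]-TTP, 40 nM poly(rA)-oligo(dT)16, 50 mM Tris-HCl pH 7.4 (37°C), 60 mM KCl, 5 mM MgCl2. Started with 10 nM RT; 20 min at 37°C. Quenched in ice-cold 10% TCA with 20 mM sodium pyrophosphate, then glass-fibre filtered and washed with TCA and ethanol. Label incorporation read by liquid scintillation.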

[3] = biological target: T1, Human immunodeficiency virus type 1 reverse transcriptase; test: Inhibition of RNase H activity of full length recombinant HIV1 reverse transcriptase assessed as reduction in DNA 3'-end cleavage using HTS2 substrate
In short: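 Recombinant p66/p51 RT heterodimer. Fluorescent RNA/DNA duplex substrate HTS-2 reports DNA 3′-end-directed (polymerase-dependent) cleavage. IC50 is the mean of at least three independent experiments.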

[4] = biological target: T1, Human immunodeficiency virus type 1 reverse transcriptase; test: Inhibition of RNase H activity of full length recombinant HIV1 reverse transcriptase assessed as reduction in RNA 5'-end directed cleavage using HTS3 substrate
[5] = Toxicity against human HeLa P4/R5 cells; type: cell-based
[6] = biological target: T1, Human immunodeficiency virus type 1 reverse transcriptase; test: Inhibition of re-constituted HIV1 reverse transcriptase RNase H domain fragment
In short: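 Secondary check using a catalytically active, isolated HIV RNase H domain fragment (reconstituted) with duplex substrate HTS-1.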

SMILES | IC50 [1] [µM] | IC50 [2] | IC50 ([3]; read-out: IC50) [µM] | IC50 ([4]; read-out: IC50) [µM] | IC50 [3] | IC50 ([2]; read-out: IC50) [µM] | CC50 [5] [µM] | IC50 ([6]; read-out: IC50) [µM] | IC50 [6] | IC50 [4]
Cn1c(Oc2ccc(-c3ccc(C#N)cc3)cc2)cc(=O)n(O)c1=O | 2.5 | Not Active | 11 | 4.7 |  |  |  |  |  | 
Cn1c(Oc2ccc(-c3ccc(Cl)cc3)cc2)cc(=O)n(O)c1=O | 2.4 | Not Active |  | 11 | Not Active |  |  |  |  | 
COc1ccc(-c2cccc(Nc3cc(=O)n(O)c(=O)n3C)c2)c(OC)c1 | 1 |  | 2.1 | 4.2 |  | 6.3 | 6 | 1.1 |  | 
Cn1c(Oc2ccc(-c3cccc(C#N)c3)cc2)cc(=O)n(O)c1=O | 1.9 | Not Active | 13 | 11 |  |  |  |  |  | 
Cn1c(Nc2ccc(-c3ccccc3)cc2)cc(=O)n(O)c1=O | 0.8 | Not Active | 3.5 | 5.1 |  |  | 6 | 1.7 |  | 
COc1ccccc1-c1ccc(Oc2cc(=O)n(O)c(=O)n2C)cc1 | 2.8 | Not Active |  | 22 | Not Active |  | 5 | 6.2 |  | 
COc1cccc(-c2cccc(Oc3cc(=O)n(O)c(=O)n3C)c2)c1 | 1 | Not Active | 17 | 9.4 |  |  | 5 | 3.6 |  | 
COc1cccc(-c2ccc(Nc3cc(=O)n(O)c(=O)n3C)cc2)c1 | 0.8 | Not Active | 3.5 | 5.1 |  |  | 6 | 1.7 |  | 
O=c1cc(Nc2ccc(-c3ccc(Cl)cc3)cc2)[nH]c(=O)n1O | 0.47 |  | 0.66 | 0.6 |  | 0.99 |  |  |  | 
O=c1cc(Nc2ccc(-c3ccccc3)cc2)[nH]c(=O)n1O | 0.25 |  | 0.3 | 0.3 |  | 2 | > 25 | 0.15 |  | 
Cn1c(Oc2cccc(-c3ccc(C(F)(F)F)cc3)c2)cc(=O)n(O)c1=O | 9.5 | Not Active |  |  | Not Active |  | > 25 |  | Not Active | Not Active
Cc1noc(C)c1-c1ccccc1Nc1cc(=O)n(O)c(=O)n1C | 6.6 | Not Active |  |  | Not Active |  |  |  |  | Not Active
Cn1c(Nc2cccc(-c3ccc(C#N)cc3)c2)cc(=O)n(O)c1=O | 0.7 |  | 2.3 | 3.4 |  | 5 | 10 | 1 |  | 
Cn1c(Nc2cccc(-c3cncnc3)c2)cc(=O)n(O)c1=O | 1.4 | Not Active | 4.1 | 3.9 |  |  | > 25 | 0.9 |  | 
Cc1ccc(-c2cccc(Nc3cc(=O)n(O)c(=O)n3C)c2)cc1 | 1.7 |  | 7.2 | 6.2 |  | 17 |  |  |  | 
COc1cccc(-c2ccccc2Oc2cc(=O)n(O)c(=O)n2C)c1 | 5.7 | Not Active |  |  | Not Active |  | 6 | 12 |  | Not Active
Cn1c(Oc2ccccc2-c2ccccc2O)cc(=O)n(O)c1=O | 11 | Not Active |  |  | Not Active |  |  |  |  | Not Active
COc1ccc(-c2ccc(Nc3cc(=O)n(O)c(=O)n3C)cc2)c(OC)c1 | 1.5 | Not Active | 4.3 | 5.3 |  |  |  |  |  | 

SMILES | IC50 [1] [µM] | IC50 [2] | IC50 ([3]; read-out: IC50) [µM] | IC50 ([4]; read-out: IC50) [µM] | IC50 [3] | IC50 ([2]; read-out: IC50) [µM] | CC50 [5] [µM] | IC50 ([6]; read-out: IC50) [µM] | IC50 [6] | IC50 [4]
COc1ccccc1-c1ccc(Nc2cc(=O)n(O)c(=O)n2C)cc1 | 2.8 | Not Active | 9.3 | 8.9 |  |  |  |  |  | 
COc1ccc(-c2ccc(Oc3cc(=O)n(O)c(=O)n3C)cc2)cc1 | 1.6 | Not Active | 11 | 12 |  |  | 6 | 4.7 |  | 
COc1ccc(-c2cccc(Nc3cc(=O)n(O)c(=O)n3C)c2)cc1OC | 0.5 |  | 2.2 | 3 |  | 5.8 | 10 | 0.9 |  | 
Cn1c(Oc2ccccc2-c2ccc(Cl)cc2)cc(=O)n(O)c1=O | 3.3 |  |  | 13 | Not Active | 14 |  |  |  | 
Cn1c(Oc2cccc(-c3ccccc3)c2)cc(=O)n(O)c1=O | 1 | Not Active |  | 15 | Not Active |  | 3 | 3.9 |  | 
COc1cc(OC)cc(-c2ccc(Nc3cc(=O)n(O)c(=O)n3C)cc2)c1 | 1.6 |  | 7.2 | 9.2 |  | 6.5 | 15 | 1.8 |  | 
O=c1nc(Nc2ccc(-c3cnc4ccccc4c3)cc2)c2cccnc2n1O |  |  |  |  |  |  | 2 |  |  | 
O=c1cc(Nc2ccc(-c3ccc(O)cc3)cc2)[nH]c(=O)n1O | 0.18 |  | 0.45 | 0.37 |  | 0.82 |  |  |  | 
COc1ccccc1-c1cccc(Oc2cc(=O)n(O)c(=O)n2C)c1 | 2.5 | Not Active |  | 13 | Not Active |  | 6 | 4.4 |  | 
Cn1c(Nc2ccc(-c3ccc(C#N)cc3)cc2)cc(=O)n(O)c1=O | 1.1 |  | 2.6 | 3.7 |  | 3.3 | 12 | 1 |  | 
Cn1c(Oc2cccc(-c3cccc(C#N)c3)c2)cc(=O)n(O)c1=O | 0.9 | Not Active | 6.7 | 4.6 |  |  |  |  |  | 
O=c1cc(Nc2ccc(-c3ccccc3O)cc2)[nH]c(=O)n1O | 0.24 |  | 0.49 | 0.46 |  | 0.83 |  |  |  | 
Cn1c(Nc2cccc(-c3ccc(O)cc3)c2)cc(=O)n(O)c1=O | 0.75 |  | 3.8 | 2.7 |  | 12 |  |  |  | 
Cn1c(Oc2ccc(-c3ccncc3)cc2)cc(=O)n(O)c1=O | 3.7 | Not Active |  | 10 | Not Active |  |  |  |  | 
Cn1c(Oc2cccc(-c3ccc(C#N)cc3)c2)cc(=O)n(O)c1=O | 1.2 | Not Active | 6.9 | 3.9 |  |  |  |  |  | 
O=c1cc(Nc2ccc(-c3cccc(O)c3)cc2)[nH]c(=O)n1O | 0.22 |  | 0.43 | 0.4 |  | 0.79 |  |  |  | 
Cn1c(Oc2ccc(-c3ccc(C(F)(F)F)cc3)cc2)cc(=O)n(O)c1=O | 6.2 | Not Active |  |  | Not Active |  |  |  |  | Not Active
O=c1cc(Nc2cccc(-c3ccc(Cl)cc3)c2)[nH]c(=O)n1O | 0.22 |  | 0.45 | 0.37 |  | 0.86 |  |  |  | 
